According to the RNAGym collection of RNA variant scans (doi:10.1126/science.aae0568):
Variants at the floor of the assay were thinned out.

B1: tRNA (parent)
chain: GUUCCGUUGGCGUAAUGGUAACGCGUCUCCCUCCUAAGGAGAAGACUGCGGGUUCGAGUCCCGUACGGAACG

Variants of: B1
Experiment: yeast fitness relative to wild type (ratio to wild type); higher = fitter; tRNA-Arg(CCU), competitive growth, 37 C, YPD
Procedure, shortened: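 Changes in genotype frequencies gave Darwinian fitness relative to wild type. Frequencies were read by 100-nucleotide paired-end sequencing of gene amplicons before and after pooled Saccharomyces cerevisiae strains, carrying tRNA-Arg(CCU) gene variants at the native locus, were competed in YPD at 37°C for 24 hours in six replicates. A genotype was kept only with ≥ 100 starting reads, and estimates < 0.5 were set to 0.5.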

For GUUCCGUUGGCGUAAUGGUAACGCGUCUCCCUCCUAAGGAGAAGGCUGCGGGUUCAAGUCCCGUACGGAACG [A45G G56A], which yeast fitness is on record?
Its yeast fitness is 1.1.

Which yeast fitness does the source give for GUUCCGUUGGCGUAAUGGUAACGCGUCUCCCUCCUAAGGAGAAGGCUGCGGGUUCGAAUUCCGUACGGAACG [A45G G58A C60U] here?
Its yeast fitness is 0.584.

Which yeast fitness does the source give for GUUCCGUUGGCGUAAUGGUAACGCGUCUCCCUCCUAAGGAGAAGGCUGCGGGUUCGAAUCCCGAACGGAACG [A45G G58A U64A] here?
Its yeast fitness is 0.71.

Which yeast fitness does the source give for GUUCCGUUGGCGUAAUGGUAACGCGUCUCCCUCCUAAGGAGAAGGCUGCGGGUUCGAGUCCCGUACAGAACG [A45G G67A] here?
Its yeast fitness is 0.961.

For GUUCCGUUGGCGUAAUGGUAACGCGUCUCCCUCCUAAGGAGAAGGCUGCGGGUUCGAGUCCCGUACCGAACG [A45G G67C], which yeast fitness is on record?
The yeast fitness was 0.872.

With GUUCCGUUGGCGUAAUGGUAACGCGUCUCCCUCCUAAGGAGAAGGCUGCGGGUUCGAGUCCCGUACGCAACG [A45G G68C] as the variant, how does the yeast fitness read?
Its yeast fitness is 0.695.

For GUUCCGUUGGCGUAAUGGUAACGCGUCUCCCUCCUAAGGAGAAGGCCGCGGGUUCGAGUCCCGUACGGAACG [A45G U47C], which yeast fitness is on record?
Its yeast fitness is 1.01.

For GUUCCGUUGGCGUAAUGGUAACGCGUCUCCCUCCUAAGGAGAAGGCUGCGGGUCCGAGUCCCGUACGGAACG [A45G U54C], which yeast fitness is on record?
Its yeast fitness is 0.774.

For GUUCCGUUGGCGUAAUGGUAACGCGUCUCCCUCCUAAGGAGAAGUCUGCGGGUUCGGGUCCCGUACGGAACG [A45U A57G], which yeast fitness is on record?
The yeast fitness was 0.917.

For GUUCCGUUGGCGUAAUGGUAACGCGUCUCCCUCCUAAGGAGAAGUCUGCGGGUUCGUGGCCCGGACGGAACG [A45U A57U U59G U64G], which yeast fitness is on record?
The yeast fitness was at most 0.5.

With GUUCCGUUGGCGUAAUGGUAACGCGUCUCCCUCCUAAGGAGAAGUCUGCGGGUUCGAGUCCCGUGCGGACCG [A45U A65G A70C] as the variant, how does the yeast fitness read?
The yeast fitness was 0.754.

With GUUCCGUUGGCGUAAUGGUAACGCGUCUCCCUCCUAAGGAGAAGUCUGCGGGUUCGAGUCCCGUGCGAAACG [A45U A65G G68A] as the variant, how does the yeast fitness read?
Its yeast fitness is 0.73.

Which yeast fitness does the source give for GUUCCGUUGGCGUAAUGGUAACGCGUCUCCCUCCUAAGGAGAAGUAUGCGGGUUCGAGUCCCAUACGGAACG [A45U C46A G63A] here?
The yeast fitness was 1.06.

With GUUCCGUUGGCGUAAUGGUAACGCGUCUCCCUCCUAAGGAGAAGUGUGCGGGUUCGAGUCCCAUACGGAACG [A45U C46G G63A] as the variant, how does the yeast fitness read?
Its yeast fitness is at most 0.5.

With GUUCCGUUGGCGUAAUGGUAACGCGUCUCCCUCCUAAGGAGAAGUUUGCGGGUUCGAGUCCCGUACGGAACG [A45U C46U] as the variant, how does the yeast fitness read?
The yeast fitness was 1.09.

Which yeast fitness does the source give for GUUCCGUUGGCGUAAUGGUAACGCGUCUCCCUCCUAAGGAGAAGUUUGCGGGCUCGAGUCCCGUACGGAACG [A45U C46U U53C] here?
Its yeast fitness is 0.574.

With GUUCCGUUGGCGUAAUGGUAACGCGUCUCCCUCCUAAGGAGAAGUCUGAGGGUUCGAGUCCCGUACGGAACG [A45U C49A] as the variant, how does the yeast fitness read?
Its yeast fitness is 0.57.

With GUUCCGUUGGCGUAAUGGUAACGCGUCUCCCUCCUAAGGAGAAGUCUGUGGGUUCGAGUCCCGAACGGAACG [A45U C49U U64A] as the variant, how does the yeast fitness read?
The yeast fitness was 0.571.

With GUUCCGUUGGCGUAAUGGUAACGCGUCUCCCUCCUAAGGAGAAGUCUGCGGGUUUGAGUCCAGUACGGAACG [A45U C55U C62A] as the variant, how does the yeast fitness read?
The yeast fitness was at most 0.5.

For GUUCCGUUGGCGUAAUGGUAACGCGUCUCCCUCCUAAGGAGAAGUCUGCGGGUUCGAGUUCCGUACGAAACG [A45U C60U G68A], which yeast fitness is on record?
Its yeast fitness is 0.575.

For GUUCCGUUGGCGUAAUGGUAACGCGUCUCCCUCCUAAGGAGAAGUCUGCGGGUUCGAGUCGCGUAUGGAACG [A45U C61G C66U], which yeast fitness is on record?
Its yeast fitness is 0.53.

For GUUCCGUUGGCGUAAUGGUAACGCGUCUCCCUCCUAAGGAGAAGUCUGCGGGUUCGAGUCUCGUACGGAACG [A45U C61U], which yeast fitness is on record?
The yeast fitness was 0.974.

For GUUCCGUUGGCGUAAUGGUAACGCGUCUCCCUCCUAAGGAGAAGUCUGCGGGUUCGAGUCCGGUACGGAACG [A45U C62G], which yeast fitness is on record?
Its yeast fitness is 0.837.

Which yeast fitness does the source give for GUUCCGUUGGCGUAAUGGUAACGCGUCUCCCUCCUAAGGAGAAGUCUGCGGGUUCGAGUCCGGUGCGGAACG [A45U C62G A65G] here?
Its yeast fitness is 0.913.

Which yeast fitness does the source give for GUUCCGUUGGCGUAAUGGUAACGCGUCUCCCUCCUAAGGAGAAGUCUGCGGGUUCGAGUCCUGUACGGAACG [A45U C62U] here?
Its yeast fitness is 1.07.

Which yeast fitness does the source give for GUUCCGUUGGCGUAAUGGUAACGCGUCUCCCUCCUAAGGAGAAGUCUGCGGGUUCGAGUCCUGUAUGGAACG [A45U C62U C66U] here?
The yeast fitness was 0.704.

Which yeast fitness does the source give for GUUCCGUUGGCGUAAUGGUAACGCGUCUCCCUCCUAAGGAGAAGUCUGCGGGUUCGAGUCCUCUACGGAACG [A45U C62U G63C] here?
The yeast fitness was at most 0.5.

Which yeast fitness does the source give for GUUCCGUUGGCGUAAUGGUAACGCGUCUCCCUCCUAAGGAGAAGUCUGCGGGUUCGAGUCCCGUAGGGAACG [A45U C66G] here?
Its yeast fitness is 0.617.

With GUUCCGUUGGCGUAAUGGUAACGCGUCUCCCUCCUAAGGAGAAGUCUCCGGGUUCGAGUCCCGUACGGAACG [A45U G48C] as the variant, how does the yeast fitness read?
Its yeast fitness is 0.857.

With GUUCCGUUGGCGUAAUGGUAACGCGUCUCCCUCCUAAGGAGAAGUCUCCGGGUUCGCGUCCCGUACUGAACG [A45U G48C A57C G67U] as the variant, how does the yeast fitness read?
The yeast fitness was at most 0.5.

Which yeast fitness does the source give for GUUCCGUUGGCGUAAUGGUAACGCGUCUCCCUCCUAAGGAGAAGUCUGCAGGUUCGAGUCCCGUACGGAACG [A45U G50A] here?
The yeast fitness was 1.01.

Which yeast fitness does the source give for GUUCCGUUGGCGUAAUGGUAACGCGUCUCCCUCCUAAGGAGAAGUCUGCAGGUUGGAGUCCCGUACGGAUCG [A45U G50A C55G A70U] here?
The yeast fitness was at most 0.5.

Which yeast fitness does the source give for GUUCCGUUGGCGUAAUGGUAACGCGUCUCCCUCCUAAGGAGAAGUCUGCAGGUUCGAGUCCCAUACGCUACG [A45U G50A G63A G68C A69U] here?
Its yeast fitness is at most 0.5.

With GUUCCGUUGGCGUAAUGGUAACGCGUCUCCCUCCUAAGGAGAAGUCUGCUGGUUCGAGUCCCGUACGCUACG [A45U G50U G68C A69U] as the variant, how does the yeast fitness read?
The yeast fitness was at most 0.5.

For GUUCCGUUGGCGUAAUGGUAACGCGUCUCCCUCCUAAGGAGAAGUCUGCGCGUUCGAGUCCCGUACGAAACG [A45U G51C G68A], which yeast fitness is on record?
Its yeast fitness is at most 0.5.

With GUUCCGUUGGCGUAAUGGUAACGCGUCUCCCUCCUAAGGAGAAGUCUGCGGAUUCGAGUCCCGCACGGUACG [A45U G52A U64C A69U] as the variant, how does the yeast fitness read?
The yeast fitness was at most 0.5.

For GUUCCGUUGGCGUAAUGGUAACGCGUCUCCCUCCUAAGGAGAAGUCUGCGGCUUCGAGUCCCGUACGGAACG [A45U G52C], which yeast fitness is on record?
Its yeast fitness is 0.642.

For GUUCCGUUGGCGUAAUGGUAACGCGUCUCCCUCCUAAGGAGAAGUCUGCGGGUUCAAGUCCCGUACGGCACG [A45U G56A A69C], which yeast fitness is on record?
Its yeast fitness is 0.766.
